Test results reported in PMC6694902 (Journal of Taibah University Medical Sciences, 2017).
Values after ≈ are worked out from the molar mass of the structure shown.

What was measured:
Escherichia coli (res) [1] = assay: Agar well diffusion, zone of inhibition; format: cell-based; details: mean ± S.D., n = 6; resistant to norfloxacin, ofloxacin, ampicillin, cefixime, nitrofurantoin
Procedure, shortened: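 Clinical isolate from a faecal sample (Bhubaneswar hospital). Nutrient agar plates were seeded with a 1.5 × 10^6 CFU/mL suspension matched to McFarland 0.5. Test compound was loaded into the agar wells from a DMF stock (1 mg/mL). Plates were incubated at 37 °C for 18–24 h and the inhibition zone was read. Amoxicillin and ampicillin were the reference antibiotics.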

[2] = test system: Klebsiella pneumoniae (MTCC 109); assay: Agar well diffusion, zone of inhibition; format: cell-based; details: mean ± S.D., n = 6
Procedure, shortened: (§1)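 Agar well diffusion on nutrient agar. K. pneumoniae MTCC 109 came from IMTECH; S. aureus (res) was an Utkal University isolate. Plates were seeded with 1.5 × 10^6 CFU/mL suspensions (McFarland 0.5). Test compounds were dissolved in DMF (1 mg/mL stock) and placed in wells, with amoxicillin and ampicillin as references. Plates were kept at 37 °C for 18–24 h, then zones were read.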

[3] = test system: Staphylococcus aureus (res); assay: Agar well diffusion, zone of inhibition; format: cell-based; details: mean ± S.D., n = 6; resistant to norfloxacin, ofloxacin, ampicillin, cefotaxime
Procedure, shortened: as §1

[4] = test system: Candida albicans (MTCC 3017); assay: Agar well diffusion, zone of inhibition; format: cell-based; details: mean ± S.D., n = 6
Procedure, shortened: (§2)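 Agar well diffusion on Sabouraud dextrose agar. C. albicans MTCC 3017 came from IMTECH; C. neoformans was an Utkal University strain. Plates were seeded with 1.5 × 10^6 CFU/mL suspensions (McFarland 0.5). Test compounds were dissolved in DMF (1 mg/mL stock) and loaded into wells, with fluconazole as reference. Incubation was 37 °C for 18–24 h, and zones were measured.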

Cryptococcus neoformans [5] = assay: Agar well diffusion, zone of inhibition; format: cell-based; details: mean ± S.D., n = 6
Procedure, shortened: as §2

[6] = test system: Staphylococcus aureus (res); assay: Minimum inhibitory concentration; format: cell-based; details: for MIC: Staphylococcus aureus, read-out: Minimum inhibitory concentration (MIC), S. aureus (res), 31.25–500 µg/mL tested, 37 °C, 18–24 h; for Minimum inhibitory concentration (MIC), S. aureus (res): 31.25–500 µg/mL tested, 37 °C, 18–24 h
Procedure, shortened: (§3)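 MIC was determined in nutrient agar wells seeded with bacteria (McFarland 0.5, 1.5 × 10^6 CFU/mL). E. coli (res) and S. aureus (res) were clinical isolates; K. pneumoniae was MTCC 109. DMF stocks at 1 mg/mL were diluted two-fold to five levels (31.25–500 µg/mL) in wells, with amoxicillin and ampicillin as references. Plates were incubated at 37 °C for 18–24 h.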

[7] = test system: Candida albicans (MTCC 3017); assay: Minimum inhibitory concentration; format: cell-based; details: for MIC: Candida albicans, MTCC3017, read-out: Minimum inhibitory concentration (MIC), C. albicans; for Minimum inhibitory concentration (MIC), C. albicans: 31.25–500 µg/mL tested, 37 °C, 18–24 h
Procedure, shortened: (§4)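 MIC was determined in agar wells on Sabouraud dextrose agar seeded with the fungal strain (McFarland 0.5, 1.5 × 10^6 CFU/mL). DMF stocks at 1 mg/mL were diluted two-fold to five levels (31.25–500 µg/mL) and loaded into wells, with fluconazole as reference. After 18–24 h at 37 °C, the lowest inhibitory concentration was taken as the MIC.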

Cryptococcus neoformans [8] = assay: Minimum inhibitory concentration; format: cell-based; details: for MIC: Cryptococcus neoformans, read-out: Minimum inhibitory concentration (MIC), C. neoformans; for Minimum inhibitory concentration (MIC), C. neoformans: 31.25–500 µg/mL tested, 37 °C, 18–24 h
Procedure, shortened: as §4

[9] = DPPH radical scavenging assay; format: biochemical; details: mean ± S.D., n = 3; for IC50 (DPPH radical scavenging): graphically determined
Procedure, shortened: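 DPPH scavenging, a modified method, was read as absorbance at 517 nm for test compounds at several concentrations. BHT served as standard, and DPPH in methanol served as control. Percent inhibition was calculated from control and sample absorbances, and IC50 was obtained graphically. Data were analysed by one-way ANOVA with Dunnett's post hoc test.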

Escherichia coli (res) [10] = assay: Minimum inhibitory concentration; format: cell-based; details: for MIC: Escherichia coli, read-out: Minimum inhibitory concentration (MIC), E. coli (res), 31.25–500 µg/mL tested, 37 °C, 18–24 h
Procedure, shortened: as §3

[11] = test system: Klebsiella pneumoniae (MTCC 109); assay: Minimum inhibitory concentration; format: cell-based; details: for Minimum inhibitory concentration (MIC), K. pneumoniae: 31.25–500 µg/mL tested, 37 °C, 18–24 h
Procedure, shortened: as §3

Row | Structure (SMILES) | zone of inhibition, E. coli (res) (Escherichia coli (res) [1]) | zone of inhibition, K. pneumoniae [2] | zone of inhibition, S. aureus (res) [3] | zone of inhibition, C. albicans [4] [mm] | zone of inhibition, C. neoformans (Cryptococcus neoformans [5]) [mm] | MIC [6] [µg/mL] | MIC [7] [µg/mL] | MIC (Cryptococcus neoformans [8]) [µg/mL] | % Inhibition (DPPH) ([9]; Conc. 10 μg/mL) [%] | % Inhibition (DPPH) ([9]; Conc. 30 μg/mL) [%] | % Inhibition (DPPH) ([9]; Conc. 50 μg/mL) [%] | % Inhibition (DPPH) ([9]; Conc. 70 μg/mL) [%] | IC50 (DPPH radical scavenging) [9] [µg/mL] | MIC (Escherichia coli (res) [10]) [µg/mL] | MIC ([11]; Klebsiella pneumoniae, MTCC109, read-out: Minimum inhibitory concentration (MIC), K. pneumoniae, 31.25–500 µg/mL tested, 37 °C, 18–24 h) [µg/mL] | Minimum inhibitory concentration (MIC), E. coli (res) (Escherichia coli (res) [10]; 31.25–500 µg/mL tested, 37 °C, 18–24 h) [µg/mL] | Minimum inhibitory concentration (MIC), K. pneumoniae [11] [µg/mL] | Minimum inhibitory concentration (MIC), S. aureus (res) [6] [µg/mL] | Minimum inhibitory concentration (MIC), C. albicans [7] [µg/mL] | Minimum inhibitory concentration (MIC), C. neoformans (Cryptococcus neoformans [8]) [µg/mL]
1 | Cc1cc(N=Nc2ccc(O)c(C=Nc3nc(-c4ccccc4)cs3)c2)ccc1Br [5a(Lig), 4-[(4-bromo-3-methylphenyl)diazenyl)-2-[(4-phenylthiazol-2-ylimino)methyl]phenol] | 13.67 ± 2.34 mm | 12.67 ± 2.25 mm | 15.83 ± 2.79^∗ mm | 12.17 ± 2.23 | 13.33 ± 1.37 | 31.2 (≈ 65.5 µM) | 250 (≈ 524 µM) | 250 (≈ 524 µM) | 27.99 ± 0.04 | 39.34 ± 0.02 | 49.09 ± 0.07 | 63.9 ± 0.05 | 56 ± 0.78 (≈ 117 µM) |  |  |  |  |  |  | 
2 | Cc1cc(N=Nc2ccc(O)c(C=Nc3nc(-c4ccc(Cl)cc4)cs3)c2)ccc1Br [5b(Lig), 4-[(4-bromo-3-methylphenyl)diazenyl]-2-[(4-(4-chlorophenyl)thiazol-2-ylimino)methyl]phenol] | 15.33 ± 2.07 mm | 13.5 ± 2.43 mm | 11.5 ± 1.87 mm | 12 ± 1.27 | 12.33 ± 1.75 |  | 250 (≈ 488 µM) | 250 (≈ 488 µM) | 19.26 ± 0.04 | 38.53 ± 0.09 | 48.33 ± 0.07 | 79.89 ± 0.06 | 52 ± 1.13 (≈ 102 µM) | 31.2 (≈ 61.1 µM) |  |  |  |  |  | 
3 | Cc1cc(C(C)(C)C)c(O)c(C(C)(C)C)c1 [BHT, butylated hydroxy toluene, reference compound] |  |  |  |  |  |  |  |  | 32.32 ± 0.01 | 49.54 ± 0.01 | 59.99 ± 0.10 | 87.74 ± 0.06 | 31 ± 0.70 (≈ 141 µM) |  |  |  |  |  |  | 
4 | Cc1cc(N=Nc2ccc(O)c(C=O)c2)ccc1Br [Compound 4e, 5-[(4-Bromo-3-methylphenyl)diazenyl]-2-hydroxybenzaldehyde] | 15.83 ± 1.47^∗ mm | 15.17 ± 2.14 mm | 16.17 ± 2.04^∗ mm | 10.17 ± 1.84 | 12.5 ± 1.52 | 31.2 (≈ 97.9 µM) | 500 (≈ 1570 µM) | 250 (≈ 783 µM) | 17.96 ± 0.03 | 29.54 ± 0.05 | 33.64 ± 0.09 | 56.39 ± 0.08 | 72 ± 1.4 (≈ 226 µM) | 31.2 (≈ 97.9 µM) | 31.2 (≈ 97.9 µM) |  |  |  |  | 
5 | Cc1cc(N=Nc2ccc([O][Cu][O]c3ccc(N=Nc4ccc(Br)c(C)c4)cc3C=Nc3nc(-c4ccccc4)cs3)c(C=Nc3nc(-c4ccccc4)cs3)c2)ccc1Br [Compound 6b, Bis[{4-((4-bromo-3-methylphenyl)diazenyl)-2-((4-phenylthiazol-2-ylimino)methyl)phenoxy}] copper,] | 15.83 ± 1.84^∗ mm | 16 ± 2.37^∗ mm | 18.33 ± 1.75^∗ mm | 13.33 ± 2.34 | 12.67 ± 1.51 |  |  |  | 28.43 ± 0.07 | 41.83 ± 0.02 | 51.41 ± 0.05 | 79.97 ± 0.06 | 48 ± 0.89 |  |  | 31.25 | 31.25 | 31.25 | 125 | 250
6 | Cc1cc(N=Nc2ccc([O][Ni][O]c3ccc(N=Nc4ccc(Br)c(C)c4)cc3C=Nc3nc(-c4ccccc4)cs3)c(C=Nc3nc(-c4ccccc4)cs3)c2)ccc1Br [Compound 6c, Bis[{4-((4-bromo-3-methylphenyl)diazenyl)-2-((4-phenylthiazol-2-ylimino)methyl)phenoxy}] nickel] |  | 14.67 ± 3.14 mm | 14.83 ± 1.84 mm | 11.33 ± 1.51 | 15.83 ± 1.84 |  |  |  | 25.43 ± 0.08 | 39.65 ± 0.09 | 61.41 ± 0.04 | 83.11 ± 0.04 | 40 ± 0.59 |  |  |  | 62.5 | 62.5 | 250 | 31.25
7 | Cc1cc(N=Nc2ccc([O][Ni][O]c3ccc(N=Nc4ccc(Br)c(C)c4)cc3C=Nc3nc(-c4ccc(Cl)cc4)cs3)c(C=Nc3nc(-c4ccc(Cl)cc4)cs3)c2)ccc1Br [Compound 6f, bis[4-{(4-bromo-3-methylphenyl)diazenyl}-2-{(4-(4-chlorophenyl)thiazol-2-ylimino)methyl}phenoxy] nickel] |  | 16.67 ± 1.37^∗ mm | 15.17 ± 1.94 mm | 12.5 ± 1.52 | 10.33 ± 1.75 |  |  |  | 39.73 ± 0.02 | 53.38 ± 0.03 | 63.38 ± 0.01 | 79.53 ± 0.02 |  |  |  |  | 31.25 | 31.25 | 125 | 250
